Inhibition data for ten compounds are collected here from ChEMBL document CHEMBL1150387, “Development and experimental validation of a docking strategy for the generation of kinase-targeted libraries” (J Med Chem, 2008).

In test [1] the target is 3-phosphoinositide-dependent protein kinase 1 (Homo sapiens) (UniProt O15530). The test can be described thus: Inhibition of PDK1 at 10 uM by HTRF assay relative to control. (In TR-FRET formats the signal depends on donor and acceptor labels being close together.)
Test [2] concerns the target Mitogen-activated protein kinase 14 (Homo sapiens) (UniProt Q16539). The experiment in a line: Inhibition of p38alpha at 10 uM by HTRF assay relative to control. In short, it runs like this: (§1)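 HTRF kinase assay, one panel of kinases. Inhibitor stock 50 µM in 100% DMSO; tested at 10 µM. ATP and substrate at final levels near Km. Final buffer: 50 mM Hepes/NaOH pH 7.4, 40 µM Na3VO4, 0.005% Tween-20, 1 mM DTT, MnCl2 or MgCl2 at kinase-dependent levels. Started by adding ATP/substrate. Reaction run at room temperature, time varied by kinase. Detection mix in 50 mM Hepes pH 7.4, 0.1% BSA, 150 mM KF, incubated ≥1 h at room temperature. Activity expressed as % of uninhibited control; n=2.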

The target in test [3] is Epidermal growth factor receptor (Homo sapiens) (UniProt P00533). The test can be described thus: Inhibition of EGFR at 10 uM by HTRF assay relative to control. An outline of the steps:
as §1

Test [4] concerns the target Vascular endothelial growth factor receptor 1 (Homo sapiens) (UniProt P17948). The test can be described thus: Inhibition of FLT1 at 10 uM by HTRF assay relative to control. In short, it runs like this:
as §1

Test [5] has as its target Receptor-type tyrosine-protein kinase FLT3 (Homo sapiens) (UniProt P36888). The experiment in a line: Inhibition of FLT3 at 10 uM by HTRF assay relative to control. An outline of the steps: as §1
Test [6] deals with MAP kinase-activated protein kinase 2 (Homo sapiens) (UniProt P49137). The test can be described thus: Inhibition of MAPKAPK2 at 10 uM by HTRF assay relative to control. In short, it runs like this:
as §1

Test [7] addresses Focal adhesion kinase 1 (Homo sapiens) (UniProt Q05397). The experiment in a line: Inhibition of FAK at 10 uM by HTRF assay relative to control. In short, it runs like this:
as §1

For test [8], the target named is Platelet-derived growth factor receptor beta (Homo sapiens) (UniProt P09619). The test can be described thus: Inhibition of PDGFRbeta at 10 uM by HTRF assay relative to control. An outline of the steps: as §1
In test [9] the target is Protein kinase C gamma type (Homo sapiens) (UniProt P05129). The experiment in a line: Inhibition of PKCgamma at 10 uM by HTRF assay relative to control. In short, it runs like this:
as §1

Test [10] has as its target T1, Calcium/calmodulin-dependent protein kinase type IV (Homo sapiens) (UniProt Q16566).
T1 sequence (whole entry): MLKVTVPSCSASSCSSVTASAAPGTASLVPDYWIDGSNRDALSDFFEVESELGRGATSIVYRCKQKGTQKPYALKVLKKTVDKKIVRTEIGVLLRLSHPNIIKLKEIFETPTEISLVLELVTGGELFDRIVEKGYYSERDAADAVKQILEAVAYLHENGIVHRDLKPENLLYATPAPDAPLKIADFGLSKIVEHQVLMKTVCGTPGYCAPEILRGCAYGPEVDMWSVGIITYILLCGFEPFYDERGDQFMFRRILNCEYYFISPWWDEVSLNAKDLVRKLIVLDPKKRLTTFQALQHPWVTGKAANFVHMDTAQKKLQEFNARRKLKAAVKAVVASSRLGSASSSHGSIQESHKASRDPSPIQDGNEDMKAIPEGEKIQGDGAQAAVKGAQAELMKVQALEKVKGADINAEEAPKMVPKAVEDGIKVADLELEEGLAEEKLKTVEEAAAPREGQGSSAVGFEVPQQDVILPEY
The test can be described thus: Inhibition of CaMK4 at 10 uM by HTRF assay relative to control. An outline of the steps: as §1

For test [11], the target named is Calcium/calmodulin-dependent protein kinase type II subunit alpha (Homo sapiens) (UniProt Q9UQM7). The experiment in a line: Inhibition of CaMK2alpha at 10 uM by HTRF assay relative to control. In short, it runs like this:
as §1

Test [12] deals with Protein kinase C alpha type (Homo sapiens) (UniProt P17252). The experiment in a line: Inhibition of PKCalpha at 10 uM by HTRF assay relative to control. In short, it runs like this:
as §1

For test [13], the target named is Vascular endothelial growth factor receptor 2 (Homo sapiens) (UniProt P35968). The test can be described thus: Inhibition of KDR at 10 uM by HTRF assay relative to control. An outline of the steps:
as §1

For test [14], the target named is T2, Ephrin type-B receptor 4 (Homo sapiens) (UniProt P54760).
T2 sequence (whole entry): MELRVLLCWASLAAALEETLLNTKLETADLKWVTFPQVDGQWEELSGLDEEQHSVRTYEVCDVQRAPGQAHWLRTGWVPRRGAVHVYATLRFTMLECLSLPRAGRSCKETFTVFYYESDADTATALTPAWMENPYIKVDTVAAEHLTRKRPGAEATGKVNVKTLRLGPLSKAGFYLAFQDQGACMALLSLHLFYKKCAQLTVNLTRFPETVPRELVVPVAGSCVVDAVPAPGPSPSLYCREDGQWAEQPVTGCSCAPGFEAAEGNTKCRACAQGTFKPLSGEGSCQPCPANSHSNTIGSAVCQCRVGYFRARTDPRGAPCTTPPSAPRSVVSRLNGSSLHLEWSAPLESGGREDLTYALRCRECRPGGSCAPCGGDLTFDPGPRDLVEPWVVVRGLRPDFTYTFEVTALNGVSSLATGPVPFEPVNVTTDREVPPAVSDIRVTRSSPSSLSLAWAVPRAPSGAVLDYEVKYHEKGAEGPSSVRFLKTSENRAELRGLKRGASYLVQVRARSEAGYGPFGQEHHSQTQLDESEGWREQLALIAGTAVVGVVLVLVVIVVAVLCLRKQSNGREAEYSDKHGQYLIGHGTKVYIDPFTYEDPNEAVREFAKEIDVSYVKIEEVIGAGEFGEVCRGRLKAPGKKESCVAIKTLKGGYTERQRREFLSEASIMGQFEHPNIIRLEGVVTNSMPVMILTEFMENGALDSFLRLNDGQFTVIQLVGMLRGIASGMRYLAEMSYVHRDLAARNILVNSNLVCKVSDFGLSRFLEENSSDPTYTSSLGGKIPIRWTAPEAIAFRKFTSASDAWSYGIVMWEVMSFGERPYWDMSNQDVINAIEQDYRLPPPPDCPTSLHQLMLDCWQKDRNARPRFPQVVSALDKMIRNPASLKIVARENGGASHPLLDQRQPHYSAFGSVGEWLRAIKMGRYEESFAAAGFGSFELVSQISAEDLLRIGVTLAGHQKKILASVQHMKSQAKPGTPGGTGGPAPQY
The experiment in a line: Inhibition of EphB4 at 10 uM by HTRF assay relative to control. In short, it runs like this:
as §1

Test [15] has as its target Mitogen-activated protein kinase 9 (Homo sapiens) (UniProt P45984). The test can be described thus: Inhibition of JNK2 at 10 uM by HTRF assay relative to control. An outline of the steps:
as §1

Focal adhesion kinase 1 (Homo sapiens), sequence (Q05397 2-1052 limits assumed): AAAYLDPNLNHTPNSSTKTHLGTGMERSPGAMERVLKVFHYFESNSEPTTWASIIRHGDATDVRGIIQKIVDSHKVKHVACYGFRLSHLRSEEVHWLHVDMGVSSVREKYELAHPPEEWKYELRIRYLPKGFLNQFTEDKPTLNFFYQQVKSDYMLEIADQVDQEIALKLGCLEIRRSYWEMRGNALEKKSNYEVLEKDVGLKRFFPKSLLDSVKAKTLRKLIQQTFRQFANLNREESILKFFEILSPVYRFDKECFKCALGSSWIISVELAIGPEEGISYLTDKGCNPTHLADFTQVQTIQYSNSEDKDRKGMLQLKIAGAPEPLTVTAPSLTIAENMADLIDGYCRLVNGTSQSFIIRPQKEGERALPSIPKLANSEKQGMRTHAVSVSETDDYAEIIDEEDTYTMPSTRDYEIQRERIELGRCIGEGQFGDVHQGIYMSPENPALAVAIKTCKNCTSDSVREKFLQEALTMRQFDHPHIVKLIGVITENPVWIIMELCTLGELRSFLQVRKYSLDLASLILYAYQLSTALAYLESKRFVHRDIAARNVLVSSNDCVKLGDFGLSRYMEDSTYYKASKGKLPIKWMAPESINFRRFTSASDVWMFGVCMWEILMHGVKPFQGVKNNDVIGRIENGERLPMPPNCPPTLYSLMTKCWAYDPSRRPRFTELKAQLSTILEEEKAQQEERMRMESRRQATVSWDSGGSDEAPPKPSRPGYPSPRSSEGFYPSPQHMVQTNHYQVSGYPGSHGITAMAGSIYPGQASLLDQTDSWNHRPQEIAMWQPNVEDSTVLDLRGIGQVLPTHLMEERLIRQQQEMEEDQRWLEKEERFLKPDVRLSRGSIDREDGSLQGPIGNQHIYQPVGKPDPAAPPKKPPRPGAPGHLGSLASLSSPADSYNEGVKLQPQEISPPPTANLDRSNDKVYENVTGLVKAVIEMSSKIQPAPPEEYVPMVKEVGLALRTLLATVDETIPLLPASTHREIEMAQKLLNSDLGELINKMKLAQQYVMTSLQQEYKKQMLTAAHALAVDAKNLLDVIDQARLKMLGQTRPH
MAP kinase-activated protein kinase 2 (Homo sapiens), sequence (P49137 whole entry, looked up): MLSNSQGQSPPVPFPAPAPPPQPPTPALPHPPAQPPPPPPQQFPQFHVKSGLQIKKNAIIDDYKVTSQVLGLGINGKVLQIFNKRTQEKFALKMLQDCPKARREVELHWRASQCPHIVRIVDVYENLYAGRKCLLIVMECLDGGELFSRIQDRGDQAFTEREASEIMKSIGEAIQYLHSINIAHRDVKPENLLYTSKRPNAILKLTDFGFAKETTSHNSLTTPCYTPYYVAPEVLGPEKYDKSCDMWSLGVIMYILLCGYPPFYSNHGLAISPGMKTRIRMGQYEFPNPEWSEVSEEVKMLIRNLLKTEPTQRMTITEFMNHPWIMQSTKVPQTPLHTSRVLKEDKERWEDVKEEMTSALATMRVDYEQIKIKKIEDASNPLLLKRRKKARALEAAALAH
Epidermal growth factor receptor (Homo sapiens), sequence (P00533 whole entry): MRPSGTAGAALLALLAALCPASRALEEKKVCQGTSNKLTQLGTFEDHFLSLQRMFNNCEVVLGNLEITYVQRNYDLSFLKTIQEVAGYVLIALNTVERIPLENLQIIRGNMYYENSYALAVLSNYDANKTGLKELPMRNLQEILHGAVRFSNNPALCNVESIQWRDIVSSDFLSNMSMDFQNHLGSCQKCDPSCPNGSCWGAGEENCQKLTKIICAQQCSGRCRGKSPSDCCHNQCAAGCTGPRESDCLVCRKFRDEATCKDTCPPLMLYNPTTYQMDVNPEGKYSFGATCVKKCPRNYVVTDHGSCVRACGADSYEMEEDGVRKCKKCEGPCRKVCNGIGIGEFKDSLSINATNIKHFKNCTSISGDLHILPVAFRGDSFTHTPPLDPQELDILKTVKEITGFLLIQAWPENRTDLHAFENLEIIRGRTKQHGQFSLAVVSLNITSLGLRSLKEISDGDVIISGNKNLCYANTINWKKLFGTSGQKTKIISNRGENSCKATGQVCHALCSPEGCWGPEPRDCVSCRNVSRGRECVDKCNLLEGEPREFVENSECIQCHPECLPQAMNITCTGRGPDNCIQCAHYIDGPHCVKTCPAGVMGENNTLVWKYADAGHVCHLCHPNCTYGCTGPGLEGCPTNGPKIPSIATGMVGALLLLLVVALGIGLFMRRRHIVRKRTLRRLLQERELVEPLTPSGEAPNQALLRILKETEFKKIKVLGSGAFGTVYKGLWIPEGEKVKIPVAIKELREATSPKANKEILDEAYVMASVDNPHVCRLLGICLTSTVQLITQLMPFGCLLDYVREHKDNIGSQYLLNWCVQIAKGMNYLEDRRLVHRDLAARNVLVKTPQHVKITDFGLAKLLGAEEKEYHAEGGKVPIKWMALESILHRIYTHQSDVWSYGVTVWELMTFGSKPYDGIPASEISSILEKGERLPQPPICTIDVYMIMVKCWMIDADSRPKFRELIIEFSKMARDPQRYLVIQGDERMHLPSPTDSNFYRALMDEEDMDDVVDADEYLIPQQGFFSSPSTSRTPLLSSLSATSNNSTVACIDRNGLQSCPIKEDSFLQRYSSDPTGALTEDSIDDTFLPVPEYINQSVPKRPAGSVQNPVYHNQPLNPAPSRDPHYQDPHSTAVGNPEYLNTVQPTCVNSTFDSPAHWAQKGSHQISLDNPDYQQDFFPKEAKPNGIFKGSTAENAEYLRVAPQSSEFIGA
Mitogen-activated protein kinase 14 (Homo sapiens), sequence (Q16539 whole entry): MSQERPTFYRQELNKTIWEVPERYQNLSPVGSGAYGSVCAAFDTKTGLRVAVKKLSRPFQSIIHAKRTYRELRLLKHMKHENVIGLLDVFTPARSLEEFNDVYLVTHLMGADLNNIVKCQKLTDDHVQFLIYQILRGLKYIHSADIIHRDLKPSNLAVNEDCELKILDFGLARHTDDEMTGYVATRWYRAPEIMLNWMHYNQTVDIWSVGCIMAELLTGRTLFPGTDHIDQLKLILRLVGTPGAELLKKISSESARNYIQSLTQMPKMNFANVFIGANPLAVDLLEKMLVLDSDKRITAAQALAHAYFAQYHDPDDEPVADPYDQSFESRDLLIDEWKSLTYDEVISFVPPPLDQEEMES
Vascular endothelial growth factor receptor 2 (Homo sapiens), sequence (P35968 whole entry): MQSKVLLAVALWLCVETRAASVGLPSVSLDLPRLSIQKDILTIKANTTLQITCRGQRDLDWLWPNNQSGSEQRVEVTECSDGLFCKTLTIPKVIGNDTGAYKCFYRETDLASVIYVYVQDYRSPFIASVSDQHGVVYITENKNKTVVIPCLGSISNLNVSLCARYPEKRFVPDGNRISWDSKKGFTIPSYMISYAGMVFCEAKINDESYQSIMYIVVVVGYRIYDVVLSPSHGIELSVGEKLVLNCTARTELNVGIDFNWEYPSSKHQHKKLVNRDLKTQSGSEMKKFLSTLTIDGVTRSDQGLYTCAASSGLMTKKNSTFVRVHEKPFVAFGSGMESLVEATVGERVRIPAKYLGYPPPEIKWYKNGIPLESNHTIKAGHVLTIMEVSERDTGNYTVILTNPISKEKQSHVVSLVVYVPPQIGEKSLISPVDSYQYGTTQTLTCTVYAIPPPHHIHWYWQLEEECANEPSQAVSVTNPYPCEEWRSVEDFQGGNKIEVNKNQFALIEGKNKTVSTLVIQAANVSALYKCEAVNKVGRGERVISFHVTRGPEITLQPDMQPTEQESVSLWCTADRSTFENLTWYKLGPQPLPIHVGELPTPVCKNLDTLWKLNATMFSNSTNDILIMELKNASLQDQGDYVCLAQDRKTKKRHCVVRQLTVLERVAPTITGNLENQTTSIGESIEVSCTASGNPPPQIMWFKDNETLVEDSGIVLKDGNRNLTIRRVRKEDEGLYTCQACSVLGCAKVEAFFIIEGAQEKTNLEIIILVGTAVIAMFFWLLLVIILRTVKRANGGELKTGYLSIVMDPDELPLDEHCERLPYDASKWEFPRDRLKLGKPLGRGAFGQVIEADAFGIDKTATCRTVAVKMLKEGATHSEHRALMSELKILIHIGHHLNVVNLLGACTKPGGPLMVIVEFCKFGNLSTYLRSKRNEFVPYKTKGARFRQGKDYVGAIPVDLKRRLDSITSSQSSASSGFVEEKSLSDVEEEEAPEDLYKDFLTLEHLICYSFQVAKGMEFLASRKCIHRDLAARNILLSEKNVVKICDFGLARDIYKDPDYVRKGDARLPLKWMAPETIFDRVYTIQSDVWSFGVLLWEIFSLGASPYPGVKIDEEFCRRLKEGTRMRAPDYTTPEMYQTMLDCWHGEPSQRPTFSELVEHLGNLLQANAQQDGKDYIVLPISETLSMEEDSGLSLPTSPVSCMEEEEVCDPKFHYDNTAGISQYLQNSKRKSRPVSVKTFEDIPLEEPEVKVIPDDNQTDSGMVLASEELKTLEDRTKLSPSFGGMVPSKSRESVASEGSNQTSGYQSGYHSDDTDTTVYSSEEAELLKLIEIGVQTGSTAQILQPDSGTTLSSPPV

For orientation: inhibition means the drop in the measured response relative to a control, in per cent. `CN(C)CC(C)(C)CNC(=O)c1cccc(Nc2nccc(Nc3ccc4ncsc4c3)n2)c1`: the inhibition in test [1] is 0%; in test [2], 23%; in [3] it was 16%; in test [4], 39%; in test [5], 99%; in test [6] it was 0%. The inhibition in test [7] was found to be 97%; in [8] it was 99%; in test [9] it was 79%; in test [10], 16%; in test [11], 34%; in test [12] it was 0%. The inhibition stood at 89% in [13], 18% in [14] and 88% in [15].
For the compound `Nc1nc(Nc2ccc3ncsc3c2)cc(N2CCC[C@H]2C(=O)NCCc2cccc(I)c2)n1`, the inhibition in test [1] was 7%; in [2] it was 10%; in test [3], 0%; in [4] it was 1%; in [5] it was 11%; in [6], 3%. Also, the inhibition came to 4% in test [7]; 14% in test [8]; 0% in test [9]; 0% in [10]; 0% in [11]; 0% in test [12]. Further, the inhibition in test [13] was 17%; in [14], 0%; in test [15], 5%.
For the compound `COc1cccc(Nc2cc(N3CCC[C@H]3C(=O)NCCc3ccc(O)cc3)nc(N)n2)c1`, the inhibition amounted to 0% in [1]; 8% in test [2]; 0% in test [3]; 2% in test [4]; 0% in [5]; 0% in test [6]. Further, the inhibition stood at 3% in [7]; 0% in test [8]; 5% in [9]; 0% in test [10]; 0% in test [11]; 0% in test [12]. Also, the results for the inhibition in [13], in test [14] and in test [15] were 6%, 0% and 2%, respectively.
Consider `Cc1cccc(N(C)c2cc(Nc3cccc(C(=O)N(CC(C)C)CC(C)C)c3)ncn2)c1`, for which the inhibition in test [1] was 0%; in test [2] it was 0%; in [3], 84%; in [4] it was 5%; in [5], 0%; in test [6] it was 0%. The inhibition amounted to 1% in test [7]; 9% in [8]; 3% in test [9]; 0% in test [10]; 0% in test [11]; 0% in test [12]. The inhibition in test [13] came out at 5%; in test [14], 0%; in test [15], 3%.
With `O=C(NC[C@@H]1CCCO1)c1cccc(Nc2nccc(Nc3ccc4ncsc4c3)n2)c1`, the inhibition in test [1] was determined as 3%; in test [2], 12%; in test [3], 43%; in [4] it was 87%; in test [5], 99%; in [6] it was 1%. Also, the inhibition amounted to 99% in test [7]; 98% in test [8]; 30% in test [9]; 0% in test [10]; 0% in [11]; 1% in test [12]. In addition, the results for the inhibition in test [13], in [14] and in test [15] were 95%, 57% and 87%, respectively.
On to `O=C(C1CCN(c2nccc(Nc3ccccc3)n2)CC1)N1CC[C@@H](O)C1`, for which the inhibition in test [1] came out at 2%; in [2], 0%; in test [3], 0%; in [4], 6%; in test [5], 0%; in [6], 4%. Also, the inhibition in test [7] was 0%; in test [8], 6%; in test [9] it was 5%; in [10], 0%; in [11] it was 0%; in test [12], 0%. In addition, the values for the inhibition in test [13], in test [14] and in test [15] were 4%, 0% and 5%, respectively.
In the case of `O=C(NC1Cc2ccccc2C1)c1cccc(Nc2ccnc(N3CCN(c4ccccc4)CC3)n2)c1`, the inhibition in [1] is 0%; in test [2] it was 1%; in test [3] it was 0%; in [4], 0%; in test [5], 0%; in test [6], 4%. Moreover, the inhibition stood at 0% in test [7]; 8% in test [8]; 3% in test [9]; 0% in test [10]; 0% in test [11]; 0% in test [12]. The inhibition in [13] came to 6%; in test [14], 0%; in [15] it was 3%.
On to `Nc1nc(Nc2ccccc2)cc(N2CCC(C(=O)NCCc3ccccn3)CC2)n1`, for which the inhibition was 0% in test [1]; 12% in test [2]; 0% in test [3]; 0% in test [4]; 0% in test [5]; 0% in test [6]. In addition, the inhibition in test [7] was 1%; in test [8] it was 0%; in test [9] it was 5%; in test [10] it was 0%; in test [11], 0%; in [12], 0%. The inhibition in test [13] came to 1%; in [14] it was 0%; in [15], 1%.
Take `Cc1cccc(N(C)c2cc(Nc3cccc(C(=O)N(C)CCc4ccccn4)c3)ncn2)c1`: the inhibition in test [1] was 0%; in test [2] it was 5%; in test [3], 97%; in [4], 3%; in test [5] it was 0%; in test [6], 0%. Moreover, the inhibition in test [7] amounted to 6%; in test [8] it was 23%; in test [9], 6%; in test [10], 0%; in [11] it was 0%; in test [12], 5%. The inhibition in test [13] stood at 31%; in test [14], 0%; in test [15], 4%.
On to `Nc1nc(Nc2ccc3ncsc3c2)cc(N2CCC[C@H]2C(=O)N[C@@H](CO)c2ccccc2)n1`, for which the inhibition in test [1] was found to be 2%; in test [2] it was 7%; in [3] it was 2%; in test [4] it was 5%; in test [5], 0%; in [6], 1%. Besides, the inhibition in test [7] amounted to 7%; in test [8] it was 6%; in [9], 1%; in test [10], 0%; in test [11], 0%; in test [12] it was 0%. Moreover, the figures for the inhibition in test [13], in test [14] and in test [15] were 10%, 0% and 4%, respectively.
